Screening results (PubChem)
This is a sample that favours compounds with a hit; in the whole collection about 2.1% have one here.
FN deposit inh: inhibitors of fibronectin matrix deposition, primary screen, AH1F cells, Alexa488-fibronectin fluorescence, plate reader; AH1F fibroblasts, overnight; inhibition, % at 12.6 µM; 350,000 compounds, 0.086% hits; AID 743247, 2014;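 active = mean inhibition across replicates of 30% or more, regardless of how many single replicates reach that level; inconclusive = mean under 30% yet at least half of replicates reach 30%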;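 note: positive control wells lacked labelled fibronectin entirely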
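Test system: AH1F fibroblast monolayer depositing Alexa488-labelled fibronectin into matrix. Input: 10000 cells per well. Technique: fluorescence, ex 485 nm, em 525 nm. Buffer or medium: DMEM plus 2% serum, read in PBS. Timing: 1 h cell adhesion before compound, then overnight fibronectin incubation. Compound: single dose, pinned. Read-out basis: inhibition from reduced deposited-fibronectin fluorescence.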
aSyn 5UTR inh: MLPCN primary screen, SNCA 5' untranslated region. alpha-synuclein 5'UTR reporter, inhibitor activity. inhibition, % (tested at 7.5 µM). 300,000 compounds, 0.82% hits. AID 1813, 2009; in the data active = inhibition above about 60%; inconclusive = no clear call, values can overlap the other calls;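 note: H4 neuroglioblastoma cells stably carrying SNCA 5'UTR luciferase fusion; 0% = DMSO wells and 100% = positive control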
EBV LMP1 NFkB: EBV LMP1-driven NF-kappaB luciferase reporter inhibitors, primary screen, cell-based, luminescence, single point. LMP1-induced NF-kappaB luciferase reporter cells. inhibition, % at 12.5 µM. 350,000 compounds, 0.69% hits. AID 504558, 2011; in the data active = inhibition above about 41%; inconclusive = no clear call, values can overlap the other calls;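 note: 0% = neutral control wells and 100% = reference inhibitor control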
Shn3 3UTR inh: reduction of Shn3 3'UTR firefly luciferase signal, primary screen, Schnurri-3 inhibitor project, cell-based, Clone20 osteoblasts, set 2; Clone20 osteoblast Shn3 3'UTR firefly luciferase, 24 h; inhibition, % at 12.5 µM; 360,000 compounds, 0.52% hits; AID 588674, 2011;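 active = mean inhibition of at least 75% with every replicate also reaching 75%; inconclusive = mean inhibition at least 75% but some replicate below; inactive = mean inhibition below 75%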;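 note: 0% = median of neutral control wells and 100% = pilot-screen positive control compound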
EWS-Fli inh: EWS/Fli-driven NR0B1 reporter inhibitors, primary screen, A673 cells, NR0B1 luciferase, luminescence, MLPCN library; viability-normalised; inhibition, % at 12.6 µM; 350,000 compounds, 0.67% hits;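 active = mean inhibition of at least 50% after viability correction, with every replicate also passing that limit; inconclusive = mean reaches 50% but only one of two replicates passes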;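 note: firefly luciferase signal divided by Alamar Blue viability fluorescence both relative to DMSO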
PAX8 reporter: inhibitors of PAX8-driven TPO luciferase reporter, primary screen, RMG-I cells, single concentration. 360,000 compounds, 1.2% hits. inhibition, % at 12.6 µM. SteadyGlo, 24 h. AID 652154, 2013;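 active = mean replicate inhibition at least 60% with every replicate also reaching 60%; inconclusive = only one of the two criteria is met; inactive = mean below 60% and not all replicates reaching 60%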;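 note: luciferase light reporting Pax8 driven TPO promoter activity; plate controls were median of neutral control wells for no effect and mitoxantrone controls for full effect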
Numbers without * were called inactive.

COCC(C)n1c(SCc2nc(N)nc(Nc3ccccc3C)n2)nc2ccccc2c1=O (stereo unspecified) was read as FN deposit inh 32.5*, aSyn 5UTR inh 13.3, EBV LMP1 NFkB 1.8 and Shn3 3UTR inh 2.3.
`N#C/C(=C\c1ccccc1[N+](=O)[O-])C(=O)NCc1ccccc1` gave FN deposit inh -3.0, aSyn 5UTR inh -17.8, EBV LMP1 NFkB -4.1, Shn3 3UTR inh -3.7, EWS-Fli inh -4.9 and PAX8 reporter 2.7.
O=C(O)c1ccc2nc(-c3ccccc3)sc2c1 was read as aSyn 5UTR inh -6.7, EBV LMP1 NFkB 10.7, Shn3 3UTR inh 20.1, EWS-Fli inh 27.8 and PAX8 reporter 73.9*.
For CCC(=O)N(C)C[C@H]1Oc2cc(C3=CCCCC3)ccc2S(=O)(=O)N([C@H](C)CO)C[C@@H]1C the results were EWS-Fli inh -1.9.
CC(C)(C)c1ccc(C(O)CCCN2CCC(C(O)(c3ccccc3)c3ccccc3)CC2)cc1 (stereo unspecified) was read as FN deposit inh -4.2, aSyn 5UTR inh 111.1*, EBV LMP1 NFkB -6.9, Shn3 3UTR inh 97.1*, EWS-Fli inh 2.4 and PAX8 reporter -18.1.
`C(=N\Nc1nncc2ccccc12)/c1ccccn1` gave FN deposit inh 5.9, aSyn 5UTR inh 97.8*, EBV LMP1 NFkB 29.9, Shn3 3UTR inh 67.6, EWS-Fli inh 41.1 and PAX8 reporter -62.0.
Screening COc1cc([C@@H]2c3cc4c(cc3[C@@H](NC3CCN(Cc5ccccc5)CC3)[C@H]3COC(=O)[C@H]23)OCO4)cc(OC)c1O returned aSyn 5UTR inh 103.2*.
Screening CC(C)(C)c1ccc(-c2noc(CCC(=O)Nc3cccnc3)n2)cc1 returned FN deposit inh -11.4, aSyn 5UTR inh 76.9*, EBV LMP1 NFkB 78.3*, Shn3 3UTR inh 35.5, EWS-Fli inh 43.6 and PAX8 reporter 86.9*.
C/C=C/c1ccc([C@H]2[C@@H](CNC(=O)CC3CC3)N(C(C)=O)[C@H]2CO)cc1 was read as FN deposit inh -10.5, EWS-Fli inh 5.7 and PAX8 reporter 0.6.
Cc1ccn2cc(-c3cc4ccccc4oc3=O)nc2c1 was read as FN deposit inh -11.3, EBV LMP1 NFkB 24.6, Shn3 3UTR inh 29.9, EWS-Fli inh 67.5* and PAX8 reporter -98.2.
`N#Cc1cccc(-c2ccc3c(c2)[C@@H]2[C@@H](CCN2S(=O)(=O)c2cccc(F)c2)[C@@H](CO)N3)c1` gave FN deposit inh 8.7, EWS-Fli inh -4.8 and PAX8 reporter 15.3.
`O=C(N/N=C/c1c[nH]c2ccccc12)c1ccc(Br)cc1` gave FN deposit inh 1.5, aSyn 5UTR inh -45.7, EBV LMP1 NFkB -11.7, Shn3 3UTR inh -35.2, EWS-Fli inh -53.2 and PAX8 reporter 0.5.
`CCOC(=O)Nc1sc2c(c1C#N)CCC(C)C2` (stereo unspecified) gave aSyn 5UTR inh -160.6, EBV LMP1 NFkB -14.3 and Shn3 3UTR inh -29.9.
O=C(N[C@@H]1CC[C@@H](CC(=O)N2CCCCC2)O[C@@H]1CO)c1ccccn1 was read as FN deposit inh 9.5, EWS-Fli inh 0.2 and PAX8 reporter -22.9.
Screening COc1ccc(C2=NOC(C(=O)NCc3ccc(F)cc3)C2)cc1OC (stereo unspecified) returned aSyn 5UTR inh 81.5*, EBV LMP1 NFkB 11.0, Shn3 3UTR inh 5.6 and EWS-Fli inh 48.2.
Screening CCC(=O)N1CC2(C1)[C@H](c1ccc(-c3ccc(C#N)cc3)cc1)[C@@H](CO)N2C(C)=O returned EWS-Fli inh -3.6.
`CCCSc1nnc(CSc2nc3ccccc3s2)n1-c1ccccc1` gave aSyn 5UTR inh 14.4, EBV LMP1 NFkB 7.6 and Shn3 3UTR inh 87.3*.
